High-throughput results: PubChem, several laboratories
AHR act – activates the human aryl hydrocarbon receptor; AHR-responsive luciferase reporter cells, luminescence; activation, % at 5 µM; 320,000 tested, 2.5% active; AID 2796; in the data active means activation above about 47%;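 further: 0% = vehicle wells and 100% = reference agonist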
MsrA inh – inhibitors of bovine MsrA | AID 651718 | purified bovine MsrA, absorbance read-out | inhibition, % at 15.5 µM | 360,000 tested, 0.75% active; in the data active means inhibition above about 4.5%;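 further: 0% = vehicle wells with enzyme and 100% = reference inhibitor wells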
HTR2A ag – mouse HTR2A agonism via beta-arrestin recruitment | P35363 | CHO-K1 mHTR2A beta-arrestin complementation, luminescence; percent of 30 µM serotonin response | activation, % at 7.6 µM | 360,000 tested, 0.66% active | AID 624169;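 active means activation above a run cutoff, the mean activation of all tested compounds plus 3 SD, cut at about 14% in these data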;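 further: 0% = plate median of compound wells and 100% = 30 µM serotonin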
Target sequence (P35363 whole entry, looked up): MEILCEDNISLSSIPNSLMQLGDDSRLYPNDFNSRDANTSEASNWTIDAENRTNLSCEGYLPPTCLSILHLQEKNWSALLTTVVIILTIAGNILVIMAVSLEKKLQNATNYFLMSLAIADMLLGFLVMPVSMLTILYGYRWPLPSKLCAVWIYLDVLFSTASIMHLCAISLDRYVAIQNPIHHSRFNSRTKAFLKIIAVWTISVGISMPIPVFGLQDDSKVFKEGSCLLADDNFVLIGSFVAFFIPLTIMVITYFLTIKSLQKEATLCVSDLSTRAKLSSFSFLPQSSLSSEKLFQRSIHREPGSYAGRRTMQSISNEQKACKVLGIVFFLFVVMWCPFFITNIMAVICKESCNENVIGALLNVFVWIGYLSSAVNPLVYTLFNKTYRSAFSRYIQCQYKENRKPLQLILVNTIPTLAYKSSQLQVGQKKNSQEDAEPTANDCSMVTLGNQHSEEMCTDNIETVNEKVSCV
Tb MetRS inh – blocks T. brucei methionyl-tRNA synthetase activity. AID 624268. 360,000 tested, 0.4% active. inhibition, % at 11.9 µM. purified T. brucei MetRS, ATP depletion, Kinase-Glo luminescence;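 active means inhibition above a per-plate cutoff of the control wells' mean inhibition plus 3 SD, cut at about 5.5% in these data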;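 further: 0% = DMSO wells median and 100% = median of wells with control inhibitor compound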
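technique = Kinase-Glo luminescence, ATP depletion format | system = purified MetRS (methionyl-tRNA synthetase) enzyme from Trypanosoma brucei | timing = 15 min preincubation, 2 h reaction, all 25 °C | evaluation = percent inhibition versus plate control medians | dosing = single dose, 11.9 µM final nominal, 0.9% final DMSO | also added = substrates ATP, L-methionine and bulk Escherichia coli tRNA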
AI-2 QS modul – Vibrio harveyi AI-2 quorum sensing modulation. activity change, % at 7.5 µM. AID 2094. Vibrio harveyi JMH597 AI-2 luminescence/OD600 ratio, 9 h; active compounds read low; strain lacks LuxN and CqsS sensors; 0 = neutral-control median. 300,000 tested, 0.4% active; in the data active means activity change below about -75%, passing the limit was not always enough;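 further: luminescence divided by OD600 gain over 9 h not by final OD600 alone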
bovine MsrA act – activators of bovine methionine sulfoxide reductase A. purified bovine MsrA, absorbance read-out. AID 602163. 360,000 tested, 0.3% active. activation, % at 10.6 µM; in the data active means activation above about 7.5%;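 further: 0% = vehicle and 100% = reference activator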
MOR ag counter – activates human mu opioid receptor in HTR2A counterscreen; shares compounds with HTR2A ag; U2OS OPRM1 beta-arrestin PathHunter, luminescence; DMSO 0%, DAMGO 9.3 µM 100%; activation, % at 9.3 µM; 2,300 tested, 5.3% active;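 active means mean activation above the mean of DMSO-only wells plus 3 SD, cut at about 0.5% in these data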
m5-HT2A ag conf – mouse HTR2A agonism confirmed; shares compounds with HTR2A ag; CHO-K1 PathHunter beta-arrestin recruitment, luminescence; DMSO 0%, 30 µM serotonin 100%; activation, % at 7.6 µM; 2,300 tested, 19% active; AID 624381;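 active means mean activation across triplicates above the hit threshold derived in the original primary screen, cut at about 15% in these data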
An asterisk follows results filed as active; / = not tested or not shown. This is a sample that favours compounds with a hit; in the whole collection about 4.4% have one here.

SMILES	AHR act	MsrA inh	HTR2A ag	Tb MetRS inh	AI-2 QS modul	bovine MsrA act	MOR ag counter	m5-HT2A ag conf
CCOCCCNC(=O)c1c(N)n(-c2ccc3c(c2)OCO3)c2nc3ccccc3nc12	9.8	0.2	-1.7	0.8	2.7	-2.1	/	/
CC(=O)N1CCN(C(=O)c2ccc(Cl)c(NC(=O)c3cccs3)c2)CC1	4.1	-0.5	14.7*	-0.6	7.9	-4.8	-0.6	-2.5
Clc1ccc(CN2CCN(c3ccccc3)CC2)cn1	1.6	0.1	22.1*	-0.2	-14.4	-0.9	-0.4	80.7*
Cc1cccc(C(=O)NNC(=O)CSc2nnc(C3CC3)n2C)c1	2.2	0.5	8.9	-1.4	10.7	-8.8	/	/
COc1ccccc1NC(=O)C(=O)Nc1ccccn1	39.3	2.2	-1.9	-0.1	6.8	-2.6	/	/
CCCc1c(C(=O)N/N=C/C(C)=C/c2ccco2)nnn1-c1nonc1N	-1.6	2.8	1.2	-0.1	6.0	-7.3	/	/
Cc1ccc(-n2c(N)c(C(N)=O)sc2=S)cc1	6.3	3.0	18.8*	-0.3	22.0	-13.8	-0.7	-4.7
CC1=C(CC(=O)O)c2cc(F)ccc2/C1=C/c1ccc(S(C)=O)cc1 (centres undefined)	3.9	1.9	0.5	-1.2	2.1	-3.5	/	/
COc1cc(Cl)c(C)cc1NC(=O)c1ccc2c(SCC(=O)O)c3c(nc2c1)CCCC3	-4.0	1.0	1.7	-0.6	18.7	-4.7	/	/
Cc1ccc(-c2csc(NC(=O)c3cccc(C)c3)c2C(=O)O)cc1	-1.0	1.8	14.9*	-0.1	33.9	-2.3	-0.5	-1.8
Cc1cccc(C(=O)NC(C)c2ccc(-n3ccnc3)cc2)c1C (centres undefined)	43.6	0.9	11.4	-0.4	12.0	-3.2	/	/
COc1ccc(C(=O)c2[nH]c(N)c(C(=O)c3c[nH]c4ccccc34)c2-c2ccc(F)c(OC)c2)cc1	/	0.6	/	/	/	/	/	/
O=C(Nc1ccccc1)c1ccc(-c2ccc(Br)cc2)o1	11.7	-0.1	1.7	0.0	7.0	-0.3	/	/
COc1cc(C(=O)N2CCCCC2c2cc(C(=O)NC(C)C)no2)cc(OC)c1C (centres undefined)	/	0.4	-3.8	0.2	/	-0.3	/	/
O=C(Nc1ccc2c(c1)OCO2)c1c[nH]c(=O)n(-c2ccc(F)cc2)c1=O	55.1*	0.6	14.9*	-0.2	16.7	-3.0	-0.4	-4.6
N#Cc1cccc(NC(=O)COC(=O)c2ccc[n+]([O-])c2)c1	1.5	0.8	2.5	-0.2	/	-1.8	/	/
O=C(/C=C/c1ccco1)NC(=S)Nc1ccccc1N1CCOCC1	12.4	2.7	-1.0	-0.9	16.3	-5.7	/	/
Cc1noc(C)c1CSCC(=O)N(C)CC(=O)Nc1ccccc1Cl	0.1	-0.4	14.5*	-0.6	16.5	-6.2	-0.6	-2.2
Cc1nc2ccccc2n1CCOc1ccccc1	-1.7	0.6	-2.7	-0.2	-1.5	-3.1	/	/
CCc1c(C)nc(N2CCN(c3ccccc3F)CC2)[nH]c1=O	-5.2	-0.5	19.7*	0.9	13.7	-0.2	0.9*	4.3
O=C(CN1CCN(C(=O)c2ccccc2)CC1)NC(=O)NCCC1=CCCCC1	0.2	0.0	19.6*	-0.1	/	-1.1	-0.6	-3.0
CCOc1ccc(NC(=O)CCN2CCN(c3ccccc3F)CC2)cc1	0.7	0.3	21.3*	-0.6	34.5	-1.2	-0.8	45.2*
CC1CCN=C(N)S1 (centres undefined)	-2.9	0.4	15.5*	-0.9	8.5	-3.7	-0.4	-0.3
Cc1cc(/C=C(/C#N)c2nc3ccccc3[nH]2)c(C)n1-c1ccccc1C(=O)O	1.6	1.6	-2.5	2.5	27.2	-1.7	/	/
COc1ccc(OC)c(-c2cc(C(=O)N3CCN(c4ccccc4)CC3)no2)c1	13.7	1.1	27.4*	-0.8	50.0	-0.7	-0.5	-5.3
